# PAX8 inh HTS = inhibitors of PAX8-driven TPO luciferase reporter, primary screen, RMG-I cells, single concentration | 360,000 compounds, 1.2% hits | inhibition, % at 12.6 µM | AID 652154, 2013 | SteadyGlo, 24 h;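 active means mean replicate inhibition at least 60% with every replicate also reaching 60%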;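 further: luciferase light reporting Pax8 driven TPO promoter activity; plate controls were median of neutral control wells for no effect and mitoxantrone controls for full effect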
# dFosB act-1 = activators of delta FosB homodimer, primary screen, biochemical, fluorescence polarization, TAMRA-CDK5 oligo, single point | Protein FosB (Mus musculus), P13346 | purified delta FosB; percent of positive-control signal above neutral wells | AID 493131, 2011 | 340,000 compounds, 0.99% hits | activation, % at 25 µM;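 active means mean activation above about 17%, with every replicate also reaching it, limit read from the data, passing the limit was not always enough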
# Target sequence (P13346 whole entry, looked up): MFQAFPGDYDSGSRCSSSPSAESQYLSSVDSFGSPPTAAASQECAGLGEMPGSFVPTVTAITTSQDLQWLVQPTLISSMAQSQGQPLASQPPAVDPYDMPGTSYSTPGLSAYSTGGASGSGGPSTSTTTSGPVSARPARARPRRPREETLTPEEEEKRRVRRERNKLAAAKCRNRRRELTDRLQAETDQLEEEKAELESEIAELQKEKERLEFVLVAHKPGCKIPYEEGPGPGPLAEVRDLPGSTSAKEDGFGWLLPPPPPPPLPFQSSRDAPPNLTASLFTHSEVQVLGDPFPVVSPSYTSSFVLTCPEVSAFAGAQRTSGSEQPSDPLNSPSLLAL
# GSIS activator = GLuc luminescence reporter in INS-1E cells, primary screen for activators of glucose-dependent secretion of insulin; INS-1E GLuc reporter insulin secretion, 2-3 h; AID 743287, 2014; 370,000 compounds, 0.61% hits; activation, % at 16.6 µM;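 active means lowest replicate activation of at least 40%, so every replicate reaches that level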;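 further: 0% = median of neutral control wells and 100% = median of IBMX positive control wells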
# Cneo AK release = Cryptococcus neoformans cell lysis inducers, primary screen, AK release luminescence, single concentration. C. neoformans lysis, adenylate kinase release luminescence, 4 h; normalised: neutral wells 0, clomiphene wells 100. 360,000 compounds, 0.2% hits. lysis activity, % at 15 µM. AID 651654, 2012;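 active means mean lysis activity across replicates of at least 80%, whatever share of replicates individually reach that level; inactive means mean lysis activity below 80%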
#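 Assay system: C. neoformans cells. Amount: yeast cell density of 5 × 10^6 cells/mL. Technique: AK luminescence. Buffer or medium: YPD. Times: static 4 h at 37 °C with compound, 1 h detection. Dosing: single-point compound dose. Read-out: lysis from increased AK signal.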
# CDK5 inh = inhibitors of human CDK5/p35 kinase, primary screen, biochemical, single concentration; inhibition, % at 10 µM; Recombinant CDK5/p35, ADP-Glo luminescence, 60 min; AID 488839, 2010; Cyclin-dependent kinase 5 (Homo sapiens) + Cyclin-dependent kinase 5 activator 1 (Homo …; 330,000 compounds, 0.01% hits;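 active means highest replicate inhibition of at least 50% and at least 75% of replicates reaching 50%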;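 further: plate controls were DMSO neutral control for no effect and GW8510 at 10 µM for full effect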
# HIV Env fusion = inhibitors of HIV-1 Env-driven cell-cell fusion, primary screen, HeLa-JRFL effector, CEM21 target cells, luciferase | inhibition, % at 12.3 µM | 360,000 compounds, 1.1% hits;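 active means mean replicate inhibition score of at least 50 and every replicate individually at or above 50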;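 further: 0% = plate neutral controls and 100% = maraviroc near 300 nM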
# dFosB act-2 = activators of mouse delta FosB DNA binding, confirmation, biochemical, fluorescence polarization, TAMRA-CDK5 oligo, cherry-picked samples; activation, % at 24.9 µM; purified delta FosB; normalised: neutral wells 0, positive control 100; shares compounds with dFosB act-1; 2,400 tested, under 10 active;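 active means highest replicate activation at or above 34% and every replicate reaching that threshold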;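 further: higher polarization means more probe DNA bound by delta FosB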
# The depositor's hits bear a star; . = no result given; [ ] = another dose, or the depositor's remark. Hits are enriched below; roughly 2.9% of the tested compounds scored in any of these assays.
SMILES,PAX8 inh HTS,dFosB act-1,GSIS activator,Cneo AK release,CDK5 inh,HIV Env fusion,dFosB act-2
Cc1noc(C)c1NC(=O)N(C)C[C@@H]1Oc2c(NC(=O)NC(C)C)cccc2C(=O)N([C@H](C)CO)C[C@@H]1C,.,.,17,1,.,5[16.7 µM],.
O=C(Nc1ccc2c(c1)[C@@H]1C[C@@H](CC(=O)N3CCCCC3)O[C@@H](CO)[C@@H]1O2)c1cccnc1,4,.,-1,-6,.,0[16.7 µM],.
CS(=O)(=O)N(Cc1ccc(Cl)cc1)c1ccc(C(=O)N/N=C/c2cc3ccccc3nc2Cl)cc1,.,41*,-26,0,.,.,7
COc1cc(NC(=O)c2ccco2)c(C(=O)OCC(=O)c2c[nH]c3ccccc23)cc1OC,51,39*,-11,2,0,17,7
COc1ccccc1S(=O)(=O)N[C@H]1CC[C@H](CCNC(=O)C2CCCCC2)O[C@H]1CO,-1,.,-6,37,.,-3[16.7 µM],.
O=C(NNC(=O)c1csc(N2CCOCC2)n1)c1ccc(Cl)nc1,4,1,14,-1,0,-5,.
COC(=O)C1=C(C)N(Cc2ccc(C(F)(F)F)cc2)C(=NCc2ccccc2C(F)(F)F)NC1c1ccc(C(F)(F)F)cc1 (stereo not given),26,.,.,.,.,4,.
O=C(Nc1ccc2c(c1)CCC2)C1CCCN(c2ncccn2)C1 (stereo not given),.,-5,-6,0,-1,-100,.
O=C(COc1cccc(NC(=O)c2cccc([N+](=O)[O-])c2)c1)c1ccc(F)cc1,.,-11,.,.,-2,.,.
O=C1c2ccccc2C(=O)N1CCN1CCCCC1,.,-1,27,.,-1,.,.
Cc1noc(C)c1NC(=O)Nc1ccc2c(c1)CC(=O)N([C@@H](C)CO)C[C@H](C)[C@@H](CN(C)Cc1ccc(C(=O)O)cc1)O2,.,.,8,-2,.,2[16.7 µM],.
CC=Cc1ccc2n(c1=O)C[C@@H]1[C@@H](CO)[C@H](C(=O)NCc3ccc(F)cc3)[C@H]2N1C (mixture of isomers),0,.,10,-1,.,.,.
O=C(CSc1ncnc2[nH]ncc12)Nc1nc(-c2ccc(F)c(F)c2)cs1,17,33*,1,.,1,17,-1
COc1cc(C(=O)Nc2nnc(-c3sccc3C)s2)cc(OC)c1OC,-11,17*,.,-3,0,-33,6
Cc1c(OC(C)C(=O)NCc2ccccn2)ccc2c3c(c(=O)oc12)CCC3 (stereo not given),-11,-10,27,-4,-1,-3,.
Cc1ccc(CNC(=O)c2nnn(CC(=O)Nc3cc(C)cc(C)c3)c2N)cc1,4,88*,11,3,-5,3,-7
CO[C@@H]1CN(C)C(=O)c2cc(NC(C)=O)ccc2OC[C@@H](C)N(C(=O)Cc2cccnc2)C[C@H]1C,20,.,-1,3,.,.,.
CCN(C(=O)COC(=O)/C=C/c1ccc(OC)c(OC)c1)c1c(N)n(Cc2ccccc2)c(=O)[nH]c1=O,8,20*,0,0,1,.,-2
O=C(Nc1ccccc1)c1cc(N2CCOCC2)nc2ccccc12,.,-5,.,-1,1,.,.
O=C(Oc1cccc(-n2cnnn2)c1)c1sc2ccccc2c1Cl,.,143*,9,3,-1,7,-2
CC(=O)Nc1ccc(NC(=O)COc2ccc(-c3ccc(C#N)cc3)cc2)cc1,2,34*,13,-3,1,4,4
Cc1cc(C)cc(NC(=O)Cn2nnc(C(=O)NCc3ccc4c(c3)OCO4)c2N)c1,7,77*,2,0,-3,-1,2
Cc1cccc(Nc2nc(N)nc(-c3oc4ccccc4c3C)n2)c1,-50,78*,19,-1,1,33,-1
Cc1cc2ccccc2c(=O)n1CC(=O)Nc1ccc2c(c1)OCCO2,.,19*,.,1,-1,.,0
O=C1N[C@H](Cc2ccccc2)COCc2cn(nn2)CC[C@@H]1Cc1ccccc1,-5,.,17,2,.,29[16.7 µM],.

# Screening results (PubChem)
